In publication PMC3582785 (Arthritis and rheumatism, 2013):

Tested on: SE-expressing peptides and tetrameric proteins
Assay: SPR binding of CRT variants
Conditions: citrullinated CRT compared to non-citrullinated CRT
Method in brief: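 Native, PAD-citrullinated or Arg→Ala mouse CRT was immobilised at 3000 RU. Analytes were 15mer SE-positive or SE-negative control peptides at 330 μM, and HLA-DR tetramers (SE-positive or SE-negative) at 250 nM.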

- interaction with the SE ligand (in words): higher affinity for the SE ligand
B1: Cit-CRT: recombinant mouse CRT citrullinated in vitro with PAD from rabbit skeleton muscle (protein, UniProt P14211 18-416, looked up)
Calreticulin: DPAIYFKEQFLDGDAWTNRWVESKHKSDFGKFVLSSGKFYGDLEKDKGLQTSQDARFYALSAKFEPFSNKGQTLVVQFTVKHEQNIDCGGGYVKLFPSGLDQKDMHGDSEYNIMFGPDICGPGTKKVHVIFNYKGKNVLINKDIRCKDDEFTHLYTLIVRPDNTYEVKIDNSQVESGSLEDDWDFLPPKKIKDPDAAKPEDWDERAKIDDPTDSKPEDWDKPEHIPDPDAKKPEDWDEEMDGEWEPPVIQNPEYKGEWKPRQIDNPDYKGTWIHPEIDNPEYSPDANIYAYDSFAVLGLDLWQVKSGTIFDNFLITNDEAYAEEFGNETWGVTKAAEKQMKDKQDEEQRLKEEEEDKKRKEEEEAEDKEDDDDRDEDEDEEDEKEEDEEESPGQAKDEL
modifications: citrullinated
